Measured values published in ChEMBL document CHEMBL1155721, “Isolation of dolastatin 10 from the marine cyanobacterium Symploca species VP642 and total stereochemistry and biological evaluation of its analogue symplostatin 1” (J Nat Prod, 2001).
Calls of active or inactive are those of the source. No cut-off for these calls is given here.

Legend:
[1] = system: A10; experiment: Antitumor activity against rat A10 cells assessed as total loss of cellular microtubule at 150 nM after 18 hrs by indirect immunofluorescence; format: functional, cell-based
[2] = system: A10; experiment: Antitumor activity against rat A10 cells assessed as total loss of cellular microtubule at 0.75 nM after 18 hrs by indirect immunofluorescence; format: functional, cell-based
In short: (§1)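 Rat A-10 cells were plated on glass coverslips and left to attach and grow for at least 24 h. Drug was then added for 18 h. Cells were fixed and cellular microtubules were visualised by indirect immunofluorescence.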

[3] = system: KB; experiment: Cytotoxicity against human KB cells; format: functional, cell-based
In short: (§2)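 In vitro cytotoxicity was read out by the sulforhodamine B (SRB) assay, and IC50 values were derived from it.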

[4] = system: Mus musculus; experiment: Toxicity in iv dosed mouse on 1 day; format: organism-based; settings: in vivo, 24 h
In short: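 Mice received a single intravenous injection on day 1 at 1.0 or 1.4 mg/kg, and lethality was recorded.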

[5] = Antitumor activity against adriamycin-resistant early stage mouse M17/ADR cell implanted in mouse at 2.8 mg/kg, iv total dosing schedule on day 1 and day 4,7,8; format: functional
In short: (§3)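 Mice bearing early-stage subcutaneously implanted solid tumours; treatment given intravenously. Activity expressed as T/C and as log kill, (T − C)/(3.32·Td). T and C are the median days for treated and control tumours to reach 750-1000 mg. Td is the tumour volume doubling time.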

[6] = system: LoVo; experiment: Cytotoxicity against human LoVo cells; format: functional, cell-based; in short: as §2
[7] = system: A10; experiment: Antitumor activity against rat A10 cells assessed as total loss of cellular microtubule at 2.5 nM after 18 hrs by indirect immunofluorescence; format: functional, cell-based
[8] = Antitumor activity against adriamycin-resistant early stage mouse M16/C/ADR cell implanted in mouse at 3.15 mg/kg, iv total dosing schedule on day 1 and day 3, 5 to 9; format: functional; in short: as §3
[9] = Antitumor activity against drug-insensitive mouse 16/C cell implanted in mouse at 1.25 mg/kg, iv total dosing schedule on day 1 and day 4 to 6; format: functional; in short: as §3
[10] = system: Mus musculus; experiment: Toxicity in iv dosed mouse assessed as local tissue damage; format: organism-based; settings: in vivo
[11] = system: Mus musculus; experiment: Liver toxicity in iv dosed mouse; format: organism-based; settings: in vivo
[12] = system: MC-38; experiment: Antitumor activity against drug-insensitive mouse C38 cell implanted in mouse at 3 mg/kg, iv total dosing schedule on day 3; format: functional; in short: as §3
[13] = system: A10; experiment: Antitumor activity against rat A10 cells assessed as loss of cellular microtubule after 18 hrs by indirect immunofluorescence; format: functional, cell-based; settings: A10, 18 h; in short: as §1
[14] = system: Mus musculus; experiment: Gastro intestinal toxicity in iv dosed mouse; format: organism-based; settings: in vivo

CC[C@]1(O)C[C@@H]2CN(CCc3c([nH]c4ccccc34)[C@@](C(=O)OC)(c3cc4c(cc3OC)N(C)[C@H]3[C@@](O)(C(=O)OC)[C@H](OC(C)=O)[C@]5(CC)C=CCN6CC[C@]43[C@@H]65)C2)C1
Activity [1]: Active

CC[C@H](C)[C@@H]([C@@H](CC(=O)N1CCC[C@H]1[C@H](OC)[C@@H](C)C(=O)N[C@@H](Cc1ccccc1)c1nccs1)OC)N(C)C(=O)[C@@H](NC(=O)[C@H](C(C)C)N(C)C)C(C)C (stereo in doubt; 1)
Activity [2]: Active

CC[C@H](C)[C@@H]([C@@H](CC(=O)N1CCC[C@H]1[C@H](OC)[C@@H](C)C(=O)N[C@@H](Cc1ccccc1)c1nccs1)OC)N(C)C(=O)[C@@H](NC(=O)[C@H]([C@@H](C)CC)N(C)C)C(C)C [SYMPLOSTATIN 1]
IC50 ([3]; Homo sapiens, KB): 0.15 nM
LD20 [4]: 1 mg/kg
LD60 [4]: 1.4 mg/kg
T/C [5]: 32%
IC50 ([6]; Homo sapiens, LoVo): 0.34 nM
Activity [7]: Active
T/C [8]: 36%
T/C [9]: 0%
Activity [10]: Toxic
Activity [11]: Toxic
T/C [12]: 0%
EC50 [13]: 0.6 nM
Activity [14]: Toxic

CC[C@H](C)[C@@H]([C@@H](CC(=O)N1CCC[C@H]1[C@H](OC)[C@@H](C)C(=O)N[C@@H](Cc1ccccc1)c1nccs1)OC)N(C)C(=O)[C@@H](NC(=O)[C@H](C(C)C)N(C)C)C(C)C (stereo in doubt) [DOLASTATIN-10]
IC50 ([3]; kb): 0.041 nM
IC50 ([6]; lovo): 0.066 nM

CC[C@H](C)[C@@H]([C@@H](CC(=O)N1CCC[C@H]1[C@H](OC)[C@@H](C)C(=O)N[C@@H](Cc1ccccc1)c1nccs1)OC)N(C)C(=O)[C@@H](NC(=O)[C@H](C(C)C)N(C)C)C(C)C (stereo in doubt; 1) [DOLASTATIN-10]
IC50 ([3]; Homo sapiens, KB): 0.052 nM
IC50 ([6]; Homo sapiens, LoVo): 0.076 nM
EC50 [13]: 0.25 nM
